Series [1] concerns Trypanosoma cruzi. Kind of series: Antitrypanosomal activity against Trypanosoma cruzi Tulahuen infected in mouse NIH/3T3 cells assessed as multimode parasite growth inhibition after 4 days by beta-galactosidase reporter gene assay. The class given is functional, organism-based. Particulars: NIH3T3, 96 h. An outline of the steps:
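Recombinant Tulahuen T. cruzi stably expressing a beta-galactosidase reporter, cocultured with mouse NIH/3T3 fibroblast host cells. Compounds added to host cells before infection with parasites; growth inhibition read by reporter; IC50 in nM.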
Background: A reporter such as luciferase makes a cellular process visible.

Series [2] in a line: Solubility of the compound in phosphate buffer saline. The class given is physicochemical.
Series [3] relates to Trypanosoma cruzi. Kind of series: Antitrypanosomal activity against amastigote stage of Trypanosoma cruzi Tulahuen infected in rat L6 cells assessed as parasite growth inhibition after 96 hrs by beta-galactosidase reporter gene assay. Particulars: L6, 96 h. It counts as functional, organism-based.
Series [4] can be described thus: Plasma protein binding in human. It counts as ADME, cell-free. Particulars: read-out: PPB (converted).
A short description of series [5]: Metabolic stability in mouse microsomes assessed as compound remaining at 1 uM after 1 hr. It counts as ADME, Microsome. Conditions: read-out: Stability. The method, boiled down:
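Mouse liver microsomes incubated 1 h with compound at 1 μM; result expressed as percent of compound remaining.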

A short description of series [6]: Fraction unbound in human plasma. The class given is ADME, cell-free.
Series [7] has as its system Trypanosoma cruzi. Kind of series: Trypanocidal activity against Trypanosoma cruzi CA-I/72 infected in BESM cells assessed as parasite re-emergence at 40 nM treated for 29 days measured after 36 days. The class given is functional, organism-based. The method, boiled down:
(§1)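 T. cruzi-infected bovine embryo skeletal muscle (BESM) cells treated with varying compound concentrations for 20 or 29 days, compound refreshed every other day, then followed up to 36 days post-treatment. Trypomastigote emergence into medium checked visually daily through treatment and post-treatment phases; no re-emergence taken as trypanocidal, delayed emergence as trypanostatic.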

The test system of series [8] is Trypanosoma cruzi. Kind of series: Trypanocidal activity against Trypanosoma cruzi CA-I/72 infected in BESM cells assessed as parasite re-emergence at 40 nM measured over 29 days of drug treatment. It counts as functional, organism-based. The method, boiled down:
as §1

These results are taken from ChEMBL document CHEMBL3108709, “Diversity-oriented synthesis yields a new drug lead for treatment of chagas disease” (ACS Med Chem Lett, 2014).

Values after ≈ are worked out from the molar mass of the structure shown. Active and inactive are the calls of the source. No cut-off for these calls is given here.

Consider `C[C@H]1CN([C@@H](C)CO)C(=O)c2cccc(NC(=O)c3ccncc3)c2O[C@@H]1CN(C)Cc1ccc(Cl)cc1`, for which the IC50 (as a rule, the midpoint of a concentration-inhibition curve) in the series on Trypanosoma cruzi [1] worked out at 1 nM.
Same read-out and setting: the figure for `C[C@H]1CN([C@@H](C)CO)C(=O)c2cccc(NC(=O)c3ccncc3)c2O[C@@H]1CN(C)Cc1cccc(Cl)c1Cl` is 25 nM.
As to `C[C@H]1CN([C@@H](C)CO)C(=O)c2cccc(NC(=O)c3ccncc3)c2O[C@@H]1CN(C)Cc1ccccc1`, the concentration in solution in series [2] (solubility) came to 100 µM (≈ 50.3 µg/mL). Also, the IC50 with Trypanosoma cruzi [1] was found to be 12 nM.
For the compound `C[C@H]1CN([C@@H](C)CO)C(=O)c2cccc(NC(=O)c3ccncc3)c2O[C@@H]1CN(C)Cc1ccc(C(F)(F)F)cc1`, the half-maximal inhibitory concentration (IC50) is 422 nM in the series on Trypanosoma cruzi [3] and 13 nM in the series on Trypanosoma cruzi [1].
Regarding `CC(C)N1C[C@H](C)[C@@H](CN(C)Cc2cccc(Cl)c2)Oc2c(NC(=O)c3ccncc3)cccc2C1=O`, the IC50 in the series on Trypanosoma cruzi [1] amounted to 2 nM.
For `C[C@H](CO)N1C[C@H](C)[C@@H](CN(C)Cc2ccc(Oc3ccccc3)cc2)Oc2c(NC(=O)c3ccncc3)cccc2C1=O`, the fraction unbound in series [4] is 0.01. Besides, in series [2], the solubility (in general, how much of the substance goes into solution per volume) was determined as 2 µM (≈ 1.19 µg/mL). The remaining at 1 h, 1 µM in series [5] is 70%. For the same compound, the IC50 in the series with Trypanosoma cruzi [3] was determined as 31 nM; with Trypanosoma cruzi [1], 2 nM.
On to `CC(C)N1C[C@H](C)[C@@H](CN(C)Cc2ccc(Oc3ccccc3)cc2)Oc2c(NC(=O)C3CCN(C)CC3)cccc2C1=O`, for which the IC50 in the series with Trypanosoma cruzi [1] turned out to be 1200 nM.
For the compound `C[C@@H]1CN([C@@H](C)CO)C(=O)c2cccc(NC(=O)c3ccncc3)c2O[C@@H]1CN(C)Cc1ccc(Oc2ccccc2)cc1`, the fraction unbound in series [6] and in series [4] was 0.05 in each case. In series [2], the concentration in solution (solubility) came to 87 µM (≈ 51.7 µg/mL). In addition, the remaining at 1 h, 1 µM in series [5] is below 1%. Also, the IC50 in the series on Trypanosoma cruzi [3] came to 670 nM; in the series on Trypanosoma cruzi [1], 450 nM.
For `Cc1cccc(CN(C)C[C@H]2Oc3c(NC(=O)c4ccncc4)cccc3C(=O)N([C@@H](C)CO)C[C@@H]2C)c1`, the IC50 in the series with Trypanosoma cruzi [1] is 1 nM.
Consider `CC(C)N1C[C@H](C)[C@@H](CN(C)Cc2ccc(Oc3ccccc3)cc2)Oc2c(NC(=O)c3ccccn3)cccc2C1=O`, for which, in the series with Trypanosoma cruzi [1], the IC50 was found to be 344 nM.
On the same count and under the same terms, the figure for `Cc1ccc(CN(C)C[C@H]2Oc3c(NC(=O)c4ccncc4)cccc3C(=O)N([C@@H](C)CO)C[C@@H]2C)cc1` is 14 nM.
For the compound `C[C@H]1CN([C@@H](C)CO)C(=O)c2cccc(NC(=O)c3ccncc3)c2O[C@@H]1CN(C)Cc1ccccc1C(F)(F)F`, the IC50 with Trypanosoma cruzi [1] came out at 34 nM.
Turning to `C[C@H]1CN([C@@H](C)CO)C(=O)c2cccc(NC(=O)c3ccncc3)c2O[C@@H]1CN(C)Cc1ccc(Cl)c(F)c1`, the IC50 in the series on Trypanosoma cruzi [1] was 1 nM.
The same measure, in the same setting: the figure for `C[C@H]1CN([C@@H](C)CO)C(=O)c2cccc(NC(=O)c3ccncc3)c2O[C@@H]1CN(C)Cc1cc(Cl)cc(Cl)c1` is 10 nM; for `CC(C)N1C[C@H](C)[C@@H](CN(C)Cc2ccccc2Cl)Oc2c(NC(=O)c3ccncc3)cccc2C1=O` it is 45 nM; for `C[C@H]1CN([C@@H](C)CO)C(=O)c2cccc(NC(=O)c3ccncc3)c2O[C@@H]1CN(C)Cc1ccc(-c2ccccc2)cc1` it is 10 nM.
The same measure, in the same setting: the figure for `COc1ccc(CN(C)C[C@H]2Oc3c(NC(=O)c4ccncc4)cccc3C(=O)N([C@@H](C)CO)C[C@@H]2C)cc1` is 127 nM.
Turning to `CC(C)N1C[C@H](C)[C@@H](CN(C)Cc2ccc(Cl)cc2)Oc2c(NC(=O)c3ccncc3)cccc2C1=O`, the IC50 with Trypanosoma cruzi [3] came out at 61 nM; with Trypanosoma cruzi [1], 1 nM.
Take `C[C@H]1CN([C@@H](C)CO)C(=O)c2cccc(NC(=O)c3ccncc3)c2O[C@@H]1CN(C)Cc1c(Cl)cccc1Cl`: the IC50 with Trypanosoma cruzi [1] turned out to be 445 nM.
`C[C@@H]1CN([C@@H](C)CO)C(=O)c2cccc(NC(=O)c3ccncc3)c2O[C@H]1CN(C)Cc1ccc(Oc2ccccc2)cc1`: in series [4], the fraction unbound is 0.01. The solubility in series [2] came to 1 µM (≈ 0.595 µg/mL). The outcome with Trypanosoma cruzi [7] and with Trypanosoma cruzi [8] was Active. The remaining at 1 h, 1 µM in series [5] is 2%. Besides, the IC50 in the series on Trypanosoma cruzi [3] is 24 nM; in the series on Trypanosoma cruzi [1], 1 nM.
For `CC(C)N1C[C@H](C)[C@@H](CN(C)Cc2ccccc2)Oc2c(NC(=O)c3ccncc3)cccc2C1=O`, the IC50 in the series with Trypanosoma cruzi [1] is below 1 nM.
Still for that read-out and setting: the value for `CC(C)N1C[C@H](C)[C@@H](CN(C)Cc2ccc(Oc3ccccc3)cc2)Oc2c(NC(=O)c3cccnc3)cccc2C1=O` was 45 nM; that for `CC(C)N1C[C@H](C)[C@@H](CN(C)Cc2ccc(Oc3ccccc3)cc2)Oc2c(NC(=O)c3ccccc3)cccc2C1=O` was 500 nM.
Regarding `C[C@H]1CN([C@@H](C)CO)C(=O)c2cccc(NC(=O)c3ccncc3)c2O[C@@H]1CN(C)Cc1ccc(Cl)cc1Cl`, the IC50 with Trypanosoma cruzi [1] was 27 nM.
Turning to `C[C@@H]1CN([C@H](C)CO)C(=O)c2cccc(NC(=O)c3ccncc3)c2O[C@@H]1CN(C)Cc1ccc(Oc2ccccc2)cc1`, the fraction unbound in series [6] and in series [4] was 0.05 each time. Moreover, in series [2], the solubility stood at 86 µM (≈ 51.1 µg/mL). The remaining at 1 h, 1 µM in series [5] is below 1%. The IC50 is 1200 nM with Trypanosoma cruzi [3] and 260 nM in the series with Trypanosoma cruzi [1].
`C[C@@H]1CN([C@H](C)CO)C(=O)c2cccc(NC(=O)c3ccncc3)c2O[C@H]1CN(C)Cc1ccc(Oc2ccccc2)cc1`: the fraction unbound in series [4] is 0.01. This compound also had a solubility in series [2] of 1 µM (≈ 0.595 µg/mL). Moreover, the outcome with Trypanosoma cruzi [7] and in the series on Trypanosoma cruzi [8] was Active. Besides, the remaining at 1 h, 1 µM in series [5] turned out to be 1%. Besides, the half-maximal inhibitory concentration (IC50) with Trypanosoma cruzi [3] came out at 22 nM; in the series on Trypanosoma cruzi [1], 5 nM.
Consider `CC(C)N1C[C@H](C)[C@@H](CN(C)Cc2ccc(Oc3ccccc3)cc2)Oc2c(NC(=O)C3CCNCC3)cccc2C1=O`, for which, in the series on Trypanosoma cruzi [1], the IC50 was determined as 1000 nM.
The same measure, in the same setting: the value for `C[C@H]1CN([C@@H](C)CO)C(=O)c2cccc(NC(=O)c3ccncc3)c2O[C@@H]1CN(C)Cc1ccc(F)c(F)c1` was 50 nM.
In turn, `C[C@H]1CN([C@@H](C)CO)C(=O)c2cccc(NC(=O)c3ccncc3)c2O[C@@H]1CN(C)Cc1ccc(Cl)c(Cl)c1` returned a solubility in series [2] of 64 µM (≈ 36.6 µg/mL). The IC50 in the series on Trypanosoma cruzi [3] is 83 nM; with Trypanosoma cruzi [1], below 1 nM.
Take `CC(C)N1C[C@H](C)[C@@H](CN(C)Cc2ccc(Oc3ccccc3)cc2)Oc2c(NC(=O)c3ccncc3)cccc2C1=O`: the IC50 in the series on Trypanosoma cruzi [3] turned out to be 288 nM; with Trypanosoma cruzi [1], 1 nM.
For `COc1cccc(CN(C)C[C@H]2Oc3c(NC(=O)c4ccncc4)cccc3C(=O)N([C@@H](C)CO)C[C@@H]2C)c1`, the half-maximal inhibitory concentration (IC50) in the series on Trypanosoma cruzi [1] stood at 57 nM.
The same measure, in the same setting: the value for `C[C@H]1CN([C@@H](C)CO)C(=O)c2cccc(NC(=O)c3ccncc3)c2O[C@@H]1CN(C)Cc1cc(Cl)ccc1Cl` was 57 nM; that for `COc1ccccc1CN(C)C[C@H]1Oc2c(NC(=O)c3ccncc3)cccc2C(=O)N([C@@H](C)CO)C[C@@H]1C` was 78 nM.
As for `Cc1ccccc1CN(C)C[C@H]1Oc2c(NC(=O)c3ccncc3)cccc2C(=O)N([C@@H](C)CO)C[C@@H]1C`, the IC50 in the series with Trypanosoma cruzi [1] was 56 nM.
The same measure, in the same setting: the figure for `C[C@H]1CN([C@@H](C)CO)C(=O)c2cccc(NC(=O)c3ccncc3)c2O[C@@H]1CN(C)Cc1cccc(Cl)c1` is 15 nM.
For the compound `C[C@H]1CN([C@@H](C)CO)C(=O)c2cccc(NC(=O)c3ccncc3)c2O[C@@H]1CN(C)Cc1ccncc1`, the solubility in series [2] came to 100 µM (≈ 50.4 µg/mL). Further, the IC50 with Trypanosoma cruzi [1] was above 32000 nM.
As to `C[C@H]1CN([C@@H](C)CO)C(=O)c2cccc(NC(=O)c3ccncc3)c2O[C@@H]1CN(C)Cc1cccc(C(F)(F)F)c1`, the IC50 in the series with Trypanosoma cruzi [1] is 1 nM.
Still for that read-out and setting: the figure for `C[C@H]1CN([C@@H](C)CO)C(=O)c2cccc(NC(=O)c3ccncc3)c2O[C@@H]1CN(C)Cc1ccccc1Cl` is 165 nM.
